In PMC2219267 (The Journal of General Physiology, 1996):

Legend:
band 3 [1] = biological target: T1, band 3 (Homo sapiens, UniProt P02730); experiment: 36Cl exchange flux inhibition in red blood cells, Dixon plots; format: cell-based
T1 sequence (P02730 1-911): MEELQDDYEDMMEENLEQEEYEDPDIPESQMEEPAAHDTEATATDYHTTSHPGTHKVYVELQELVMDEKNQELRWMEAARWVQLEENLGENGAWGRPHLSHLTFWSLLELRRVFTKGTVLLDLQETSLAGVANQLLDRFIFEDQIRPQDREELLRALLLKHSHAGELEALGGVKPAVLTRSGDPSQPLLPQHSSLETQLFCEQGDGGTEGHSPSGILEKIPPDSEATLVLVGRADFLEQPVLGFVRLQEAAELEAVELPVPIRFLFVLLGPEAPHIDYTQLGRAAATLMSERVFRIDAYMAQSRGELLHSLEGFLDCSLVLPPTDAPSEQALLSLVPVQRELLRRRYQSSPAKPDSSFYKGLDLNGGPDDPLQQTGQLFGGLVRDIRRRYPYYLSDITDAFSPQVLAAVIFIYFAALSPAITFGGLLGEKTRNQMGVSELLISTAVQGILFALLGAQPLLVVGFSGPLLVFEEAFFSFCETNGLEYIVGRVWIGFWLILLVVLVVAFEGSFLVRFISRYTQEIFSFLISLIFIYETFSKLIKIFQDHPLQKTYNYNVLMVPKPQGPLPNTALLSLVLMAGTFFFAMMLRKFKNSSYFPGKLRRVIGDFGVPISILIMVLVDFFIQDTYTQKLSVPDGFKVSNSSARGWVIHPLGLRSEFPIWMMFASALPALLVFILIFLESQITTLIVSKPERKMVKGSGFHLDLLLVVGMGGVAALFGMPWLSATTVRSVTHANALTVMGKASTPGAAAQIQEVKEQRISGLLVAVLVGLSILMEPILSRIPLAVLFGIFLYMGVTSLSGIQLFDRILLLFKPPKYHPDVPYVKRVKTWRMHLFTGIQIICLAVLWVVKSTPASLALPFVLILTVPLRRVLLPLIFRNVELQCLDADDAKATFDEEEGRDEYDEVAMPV

band 3 [2] = biological target: T1, band 3; experiment: 125I iodide influx into red blood cells; format: cell-based
In short: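 Heparinised human blood was washed three times in 150 KH (150 mM KCl, 24 mM sucrose, 20 mM Hepes, pH 7.2 at 0°C), with white cells aspirated, then held at 50% hematocrit. DIDS-treated cells received a 2 mM DIDS stock. Media mixed sucrose, KCl and KI with 5 mM buffer. Above pHo 11, cells were nystatin-loaded to 300 mM Cl-, and CAPS-buffered media were used.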

O=S(=O)(O)CCCNC1CCCCC1 [CAPS, 3-[cyclohexylamino]-l-propanesulfonic acid]
effect of buffer on anion transport or on KoI (band 3 [1]; pHo ~12, compared with data obtained without buffer): does not show any inhibitory effects

O=S(=O)(O)c1cc(N=C=S)ccc1C=Cc1ccc(N=C=S)cc1S(=O)(=O)O [DIDS, 4,4'-diisothiocyano-stilbene-2,2'-disulfonate]
I- influx in DIDS-treated cells as % of value in control cells (band 3 [2]; all pH except 11.5): less than 10%
DIDS-insensitive I- flux as % of control flux (band 3 [2]; pH 11.5, very scattered values): up to 25%

O=C(O)CC(O)(CC(=O)O)C(=O)O [citrate]
type of inhibition of Cl- flux (Lineweaver-Burk plot) (band 3 [1]; 24 mM citrate, pHo 6.8, sucrose replacing Cl-): mixed inhibition
y intercept of Dixon slope vs 1/[Clo] (citrate) (band 3 [1]; pHo 6.8): 0.00017 kg Hb·s·mmol-1·mM-1
y intercept of Dixon slope vs 1/[Clo] (citrate) (band 3 [1]; pHo 8.0): 0.0001 kg Hb·s·mmol-1·mM-1
